Screening data from PubChem.
An excerpt weighted towards active compounds, which were near 0.6% of everything screened.
STK33 kinase inh – inhibitors of purified STK33 kinase, primary screen, biochemical, ADP-Glo luminescence, homogeneous, cell-free; Serine/threonine-protein kinase 33 (Homo sapiens), Q9BYT3; MBP phosphorylation; inhibition, % at 10 µM; actives 0.073% (n = 320,000);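 active means inhibition at or above 25%, using the most active replicate where run in duplicate; inactive means inhibition below 25%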
Target sequence (Q9BYT3 whole entry, looked up): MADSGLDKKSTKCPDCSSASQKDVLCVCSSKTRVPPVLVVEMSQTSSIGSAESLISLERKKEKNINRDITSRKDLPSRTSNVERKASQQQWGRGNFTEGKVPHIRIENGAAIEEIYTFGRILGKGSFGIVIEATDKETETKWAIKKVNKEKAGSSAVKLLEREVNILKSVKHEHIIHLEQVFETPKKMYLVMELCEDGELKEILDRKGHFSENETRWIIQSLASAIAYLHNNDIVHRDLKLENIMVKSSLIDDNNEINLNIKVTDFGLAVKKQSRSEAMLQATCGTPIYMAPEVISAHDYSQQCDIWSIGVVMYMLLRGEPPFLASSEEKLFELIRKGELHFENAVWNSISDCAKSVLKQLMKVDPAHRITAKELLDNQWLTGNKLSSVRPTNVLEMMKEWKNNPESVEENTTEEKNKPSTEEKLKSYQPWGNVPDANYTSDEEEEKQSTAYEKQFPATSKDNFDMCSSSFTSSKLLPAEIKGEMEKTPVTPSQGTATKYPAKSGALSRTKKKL
GSK3A inh – blockers of GSK3A enzyme activity – biochemical, luminescence, cell-free homogeneous, HTS, primary screen. Glycogen synthase kinase-3 alpha (Homo sapiens), P49840. actives 0.1% (n = 320,000). AID 2650, 2010. GSK-3 alpha kinase, ADP-Glo luminescence, 60 min. inhibition, % at 10 µM;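 active means more than half of replicates show inhibition above 20%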;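 further: GST-tagged GSK-3 alpha with peptide substrate and 25 µM ATP; 0% = DMSO neutral wells and 100% = GW8510 positive control wells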
PolyA inh – polyadenylation inhibitors in yeast reporter cells, primary screen, luminescence, S. cerevisiae | S. cerevisiae SKY197-pL101 polyadenylation reporter, beta-gal luminescence; efflux-impaired pdr1/pdr3 knockout yeast; score 100 = 6 SD above DMSO | actives 0.02% (n = 300,000) | activity score, % at 12 µM;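 active means lowest replicate activity score at least 50, where 100 means six control SD above control mean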;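 further: yeast exposed to compound for 9 h at 30 °C; higher score means more reporter readthrough which indicates perturbed polyadenylation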
GSK3B inh – human GSK3beta kinase inhibitors, primary screen, biochemical, cell-free homogeneous, HTS; Glycogen synthase kinase-3 beta (Homo sapiens), P49841; GST-GSK3beta kinase, ADP-Glo luminescence, 60 min; hits give low values; activity score (negative = inhibition), % at 10 µM; actives 0.038% (n = 300,000); AID 2097, 2009;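 active means more than half of replicate wells score below -50%, meaning over 50% inhibition versus plate controls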;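 further: 0% = median DMSO wells and -100% = median GW8510 positive control wells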
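Assay system: GST-tagged human GSK3beta kinase, cell-free; Input: 1.6 ng GSK3beta; Medium: Tris/MgCl2 kinase buffer; Timing: 60 min enzyme reaction, room temperature; Signal: ADP-Glo luminescence quantifying ADP generated by kinase; Evaluation: score relative to plate controls; Benchmarks: DMSO neutral wells and GW8510 at 20 µM as positive.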
Efflux pump inh – inhibitors of Candida efflux pumps in yeast, primary screen, S. cerevisiae, Nile Red, multiplex | S. cerevisiae Candida pump triplex | inhibition, % at 10 µM | AID 485275, 2010 | actives 0.44% (n = 330,000);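 active means plate passing quality check with inhibition over a set limit, or well fluorescence over plate mean plus 4 SD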;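 further: Nile Red retained in pooled yeast measured as flow cytometry median fluorescence; 0% = buffer negative control and 100% = Enniatin B positive control; higher means more Nile Red kept so more efflux inhibition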
Cmpd fluor yeast – counter-screen for efflux pump inhibitors: compound fluorescence | shares compounds with Efflux pump inh | fluorescence ratio to DMSO, % at 10 µM | AID 588517 | S. cerevisiae AD/pABC3, flow cytometry | actives 4% (n = 1,700);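 active means fluorescence ratio to DMSO above its plate's cutoff, the plate mean ratio plus 5 SD, cut at about 210% in these data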;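 further: unstained yeast with no Nile Red so the signal is compound autofluorescence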
CaMdr1 efflux inh – inhibitors of Candida albicans Mdr1 efflux, confirmation, flow cytometry, singleplex, Cherry Pick1 set | S. cerevisiae AD/CaMDR1, Nile Red efflux | actives 1% (n = 1,700) | inhibition, % at 10 µM | shares compounds with Efflux pump inh; in the data active means inhibition above about 26%;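 further: 0% = DMSO vehicle and 100% = reference inhibitor; higher means more Nile Red retained so more efflux inhibition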
Cdr2 pump inh – inhibitors of Candida albicans Cdr2 efflux pump, confirmation, S. cerevisiae AD/CaCDR2, flow cytometry, cherry pick 1, singleplex; Nile Red retention ratio vs DMSO, % at 10 µM; Nile Red retention; shares compounds with Efflux pump inh; AID 588520, 2011; actives 4% (n = 1,700); in the data active means Nile Red retention ratio vs DMSO above about 190%;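 further: higher ratio means more blocking of Cdr2 efflux of the dye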
Cdr1 pump inh – inhibitors of Candida albicans Cdr1 efflux pump, confirmation, S. cerevisiae AD/CaCDR1, flow cytometry, cherry pick 1, singleplex; shares compounds with Efflux pump inh; Nile Red efflux; inhibition, % at 10 µM; actives 1% (n = 1,700); AID 588522, 2011;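 active means inhibition above the screen-wide mean plus twice its standard deviation, cut at about 32% in these data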
Starred values were filed as active, the others as inactive; x = no result shown.

SMILES	STK33 kinase inh	GSK3A inh	PolyA inh	GSK3B inh	Efflux pump inh	Cmpd fluor yeast	CaMdr1 efflux inh	Cdr2 pump inh	Cdr1 pump inh
Cc1ccccc1OCc1nc2c3c(ncn2n1)-c1ccccc1CC31CCCC1	-1.4	-1.3	13.5	2.3	34.1*	88.8	0.1	102.2	0.1
COc1cc(NC(=O)CCC2CCCC2)cc(-n2cnnn2)c1	-0.4	-2.0	5.9	0.3	0.1	x	x	x	x
O=C(NCc1ccc(F)cc1)c1noc2c1CCCC2	1.3	-2.2	11.9	2.1	0.9*	83.3	-0.4	95.4	-0.5
CCCn1c2ccccc2c2cnn(CC(=O)NCCCN3CCN(c4ccccc4)CC3)c(=O)c21	0.0	-3.2	15.6	-3.2	-0.2	x	x	x	x
CC1CCCN(CCCNS(=O)(=O)c2ccc3c(c2)CCN3C(=O)C2CC2)C1 (stereo not drawn)	-0.3	0.3	7.1	0.3	1.4*	115.3	0.3	110.2	0.2
COc1cc(/C=C(\C#N)c2nc3ccccc3n2C)cc(OC)c1O	-0.4	3.9	-1.5	-0.2	1.0*	100.2	-0.2	107.8	-0.3
Fc1cccc2sc(Nc3nc4c(F)cccc4s3)nc12	-0.3	-0.1	5.6	-2.5	-0.3	x	x	x	x
Cc1ccc(-c2c[n+](CC(=O)Nc3ccccc3C)c3n2CCC3)cc1	-0.5	-1.3	-5.6	1.5	0.0	103.1	-0.4	91.9	-0.1
O=C(CN1C(=O)COc2ccc(S(=O)(=O)N3CCCCCC3)cc21)NCc1ccc(F)cc1	-0.3	-1.0	-11.4	-2.3	0.0	x	x	x	x
COc1cccc(C(C(=O)NC(C)(C)C)N(C(=O)CCC(=O)Nc2cc(C)on2)C(C)(C)C)c1OC (stereo not drawn)	2.2	2.9	-4.8	2.9	0.0	93.5	-0.3	98.5	-0.1
CC(CS(=O)(=O)c1ccc2c(c1)NC(=O)CS2)C(=O)N1CCN(c2cccc(Cl)c2)CC1 (stereo not drawn)	-1.1	0.8	0.1	1.4	-0.1	x	x	x	x
CC(C)c1ccc(S(=O)(=O)Nc2ccc(O)c(Sc3ncn[nH]3)c2)cc1	0.4	x	-4.7	-0.2	-0.9	111.2	0.1	116.5	0.1
COc1cc(S(=O)(=O)Nc2ccccn2)ccc1F	1.0	1.0	14.6	-1.0	0.7*	104.5	-0.3	104.2	0.0
Cc1cccc(N=Nc2c(O)[nH]c3ccc(Br)cc23)c1	-0.6	-0.6	-10.5	-0.1	-0.2	x	x	x	x
CC(C)(C)C1CCC(OC(=O)C[N+]2(C)CCCC2)CC1 (stereo not drawn)	-0.3	-1.3	-2.9	0.6	0.5*	99.8	-0.1	259.7*	-0.1
COC(=O)C1=C(C)N(c2cc(C)cc(C)c2)/C(=C/c2ccc(O)cc2)C1=O	-0.9	-1.3	-2.9	-5.9	0.7*	114.1	0.2	100.7	0.1
CC1CCN(CCCNC(=O)c2nn(C)c3c2CS(=O)(=O)c2ccccc2-3)CC1	0.9	-1.3	-8.5	3.5	0.4	x	x	x	x
COC(=O)CC1C(=O)NCCN1C(=O)c1ccc([N+](=O)[O-])cc1 (stereo not drawn)	-1.6	-0.8	14.8	1.2	0.1	x	x	x	x
CCCCOC(=O)c1ccc(NC(C)=O)cc1	2.7	-1.1	-3.7	-2.9	0.6*	103.4	-0.1	105.7	-0.1
CCn1cc(/C=C/c2cc[n+](C)cc2)c2ccccc21	0.4	2.5	4.9	-2.1	5.0*	725.7*	3.0	112.0	3.5
COc1cc(/C=C(\C#N)C(=O)c2c[nH]c3ccccc23)cc(OC)c1O	5.8	x	-14.9	-41.8	0.9*	125.5	0.0	106.0	0.1
Cc1nnc(NC(=O)C2CC(=O)N(c3ccc4c(c3)OCCO4)C2)s1 (stereo not drawn)	-1.1	-0.9	x	x	0.0	x	x	x	x
